# Measured values published in ChEMBL document CHEMBL4312032, “Design and synthesis of α-phenoxy-N-sulfonylphenyl acetamides as Trypanosoma brucei Leucyl-tRNA synthetase inhibitors” (Eur J Med Chem, 2020).
# Activity calls are given as the source filed them. The calls are words filed in the database; no cut-off is given here.
# Assays:
# [1] = Inhibition of Trypanosoma brucei LeuRS expressed in Escherichia coli BL21 (DE3)-RIPL cells assessed as decrease in [14C]-Leucine tRNA synthesis incubated for 20 mins in presence of [14C]leucine followed by incubation with ATP for 15 mins by liquid scintillation counting method
# Summary of the method: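 T. brucei LeuRS was expressed in E. coli BL21(DE3)-RIPL. Reactions held 50 mM HEPES-KOH pH 7.8, 5 mM MgCl₂, 45 mM KCl, 1 mM DTT, 0.02% BSA, 0.4 mg/mL tRNA and [¹⁴C]leucine. They were preincubated 20 min at 37 °C without ATP, then run 15 min after adding 4 mM ATP. Three aliquots were spotted on filter paper and averaged for IC50.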
# [2] = tested on: Trypanosoma brucei brucei; assay: Antitrypanosomal activity against bloodstream form of Trypanosoma brucei brucei 221 assessed as parasite growth inhibition incubated for 72 hrs by resazurin staining based assay; type: functional, organism-based; details: Trypanosoma brucei, 221, 72 h
# Summary of the method: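 Bloodstream-form T. b. brucei 221 kept in log phase in HMI-11 at 37 °C, 5% CO2, and seeded from a 2×10⁵/mL (2-fold) suspension. Compounds were serially diluted in DMSO and tested in triplicate for 72 h. Resazurin was then added for 5 h more. Fluorescence was read at ex 544/em 590 nm.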
# [3] = tested on: Trypanosoma brucei brucei; assay: Antitrypanosomal activity against bloodstream form of Trypanosoma brucei brucei 221 assessed as parasite growth inhibition at 22 uM incubated for 72 hrs by resazurin staining based assay; type: functional, organism-based
# Trypanosoma brucei = assay: Potency index, ratio of IC50 of 2-(4-bromo-2-chlorophenoxy)-N-(4-sulfamoylphenylcarbamothioyl)acetamide to IC50 of compound for inhibition of Trypanosoma brucei LeuRS expressed in Escherichia coli BL21 (DE3)-RIPL cells in presence of [14C]leucine incubated for 20 mins followed by incubation with ATP for 15 mins by liquid scintillation counting method
SMILES,IC50 [1] [µM],further results
NC(=O)CC[C@H](N)C(=O)NS(=O)(=O)c1ccc(NC(=O)COc2ccc(Br)cc2Cl)cc1,285,
CCOC(=O)CC[C@H](N)C(=O)NS(=O)(=O)c1ccc(NC(=O)COc2ccc(Br)cc2Cl)cc1,> 1000,
CC(C)C[C@H](NC(=O)OCc1ccccc1)C(=O)NS(=O)(=O)c1ccc(NC(=O)COc2ccc(Br)cc2Cl)cc1,110,
NS(=O)(=O)c1ccc(NC(=S)NC(=O)COc2ccc(Br)cc2Cl)cc1,174,
CC(C)C[C@H](N)C(=O)NS(=O)(=O)c1cccc(NC(=O)COc2ccccc2Cl)c1,5.69,
COc1cccc(OCC(=O)Nc2cccc(S(=O)(=O)NC(=O)[C@@H](N)CC(C)C)c2)c1,2.68,
CC(C)(C)OC(=O)N[C@@H](Cc1ccccc1)C(=O)NS(=O)(=O)c1ccc(NC(=O)COc2ccc(Br)cc2Cl)cc1,281,
NS(=O)(=O)c1ccc(NC(=O)COc2ccc(Br)cc2Cl)cc1,191,
CC(C)C[C@H](NC(=O)OC(C)(C)C)C(=O)NS(=O)(=O)c1ccc(NC(=O)COc2ccc(Br)cc2Cl)cc1,404,
O=C(COc1ccc(Br)cc1Cl)Nc1ccc(S(=O)(=O)NC(=O)c2ccco2)cc1,251,
CC(C)C[C@H](N)C(=O)NS(=O)(=O)c1cccc(NC(=O)COc2ccccc2)c1,5.51,
CC(C)C[C@H](N)C(=O)NS(=O)(=O)c1cccc(NC(=O)COc2ccc(-c3ccccc3)cc2)c1,7.28,IC50 [2]: 33.3 µM; inhibition [3]: Active
N[C@@H](Cc1ccccc1)C(=O)NS(=O)(=O)c1ccc(NC(=O)COc2ccc(Br)cc2Cl)cc1,> 1000,
CC(C)(C)OC(=O)N[C@@H](CCC(N)=O)C(=O)NS(=O)(=O)c1ccc(NC(=O)COc2ccc(Br)cc2Cl)cc1,685,
CC(C)C[C@H](N)C(=O)NS(=O)(=O)c1cccc(NC(=O)COc2cccc(-c3ccccc3)c2)c1,0.7,Ratio IC50 (Trypanosoma brucei): 250
CC(C)(C)OC(=O)N[C@@H](CCC(=O)OCc1ccccc1)C(=O)NS(=O)(=O)c1ccc(NC(=O)COc2ccc(Br)cc2Cl)cc1,98,
CC(C)C[C@H](N)C(=O)NS(=O)(=O)c1ccc(NC(=O)COc2ccc(Br)cc2Cl)cc1,38.4,Ratio IC50 (Trypanosoma brucei): 5
O=C(COc1ccc(Br)cc1Cl)Nc1ccc(S(=O)(=O)NC(=O)[C@H](Cc2ccccc2)NC(=O)OCc2ccccc2)cc1,116,
N[C@@H](CCC(=O)O)C(=O)NS(=O)(=O)c1ccc(NC(=O)COc2ccc(Br)cc2Cl)cc1,428,
COc1ccc(OCC(=O)Nc2cccc(S(=O)(=O)NC(=O)[C@@H](N)CC(C)C)c2)cc1,3.58,
CC(C)C[C@H](N)C(=O)NS(=O)(=O)c1cccc(NC(=O)COc2ccc([N+](=O)[O-])cc2)c1,6.81,
CC[C@H](C)[C@H](N)C(=O)NS(=O)(=O)c1ccc(NC(=O)COc2ccc(Br)cc2Cl)cc1,> 1000,
CC[C@H](C)[C@H](NC(=O)OC(C)(C)C)C(=O)NS(=O)(=O)c1ccc(NC(=O)COc2ccc(Br)cc2Cl)cc1,346,
